In paper PMC3845662 (Analytical chemistry, 2013):
Where “and” joins values, the source holds several entries; their conditions need not be identical. Identical values can stand only once.

What was measured:
[1] = target: T1, Hsp70-Bag3 complex (Homo sapiens, UniProt P0DMV8); experiment: CE-LIF screen / dose response for inhibition of the Hsp70-Bag3 interaction; format: binding; conditions: for classification from electropherogram (artifact): 20 μM compound; for hit in CE screen, reconfirmed with repurchased compound by DRC: primary screen 20 μM, repurchased compound dose response
T1 sequence (P0DMV8 whole entry, one chain of several): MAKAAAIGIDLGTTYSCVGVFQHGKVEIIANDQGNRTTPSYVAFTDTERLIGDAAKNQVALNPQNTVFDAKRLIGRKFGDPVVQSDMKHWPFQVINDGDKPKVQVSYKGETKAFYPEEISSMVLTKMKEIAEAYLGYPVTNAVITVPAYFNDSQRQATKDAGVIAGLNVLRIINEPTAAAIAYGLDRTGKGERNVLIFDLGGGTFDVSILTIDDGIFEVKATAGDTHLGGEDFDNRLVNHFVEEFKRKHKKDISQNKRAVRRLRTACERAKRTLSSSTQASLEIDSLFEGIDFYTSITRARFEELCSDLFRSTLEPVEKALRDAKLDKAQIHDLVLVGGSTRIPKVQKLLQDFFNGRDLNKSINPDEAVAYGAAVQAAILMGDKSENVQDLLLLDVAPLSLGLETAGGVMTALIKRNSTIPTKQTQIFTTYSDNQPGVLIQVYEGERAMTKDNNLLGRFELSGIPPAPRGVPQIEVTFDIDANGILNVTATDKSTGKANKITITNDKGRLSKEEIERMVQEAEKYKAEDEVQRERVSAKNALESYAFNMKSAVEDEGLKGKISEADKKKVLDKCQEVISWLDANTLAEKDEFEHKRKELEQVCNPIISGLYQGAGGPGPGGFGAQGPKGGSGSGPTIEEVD
Method in brief: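 Incubated ≥15 min at ambient temperature with dry-spotted compound; unlabelled Hsp70 as positive control. Coated capillary, 10 cm, 25 °C, pH 7.5 phosphate/Tween buffer, 500 V/cm. LIF bound/free peak-area ratio; screen hits ≥3 SD.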

[2] = target: T1, Hsp70-Bag3 complex; experiment: Flow cytometry protein interaction assay; format: binding; conditions: for cross-test of CE hit by DRC in FCPIA: repurchased compound, dose response; for result in original FCPIA screen: single concentration 20 μM, hit = inhibition ≥ 3 SD from negative controls
Method in brief: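 Biotinylated Hsp70 was immobilised on streptavidin polystyrene beads for 1 h, then mixed with Alexa Fluor 488-labelled Bag3 (30 nM final) and compound or DMSO. Unlabelled Hsp70 served as positive control. After 15 min, median bead-associated fluorescence was read by flow cytometry. Screen used 20 μM; hits ≥3 SD from negative controls.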

[3] = system: Hsp70; conditions: cited from earlier work
[4] = 0.5 μM Hsp70–488 and 0.5 μM Bag3

| Compound | classification from electropherogram (artifact) [1, 4] | hit in CE screen, reconfirmed with repurchased compound by DRC [1] | cross-test of CE hit by DRC in FCPIA [2] | result in original FCPIA screen [2] | also measured |
| --- | --- | --- | --- | --- | --- |
| O=C(O[C@@H]1Cc2c(O)cc(O)cc2O[C@@H]1c1cc(O)c(O)c(O)c1)c1cc(O)c(O)c(O)c1 [Epigallocatechin gallate] | – | – | – | – | classification from electropherogram ([1]; 15 μM compound, 0.5 μM Hsp70–488 and 0.5 μM Bag3): confirmed PPI inhibitor |
| O=C(O)CN(CC(=O)O)Cc1cc2c(cc1O)Oc1cc(O)c(CN(CC(=O)O)CC(=O)O)cc1C21OC(=O)c2ccccc21 [calcein] | identified as a fluorescent compound that interferes with detection of free Hsp70–488 | – | – | – | – |
| CC1=C(O)C(=O)C=C2C1=CC=C1[C@@]2(C)CC[C@@]2(C)[C@@H]3C[C@](C)(C(=O)O)CC[C@]3(C)CC[C@]12C [celastrol] | – | found by CE | reconfirmed by FCPIA | missed in the original FCPIA screen | – |
| Oc1cc2c(cc1O)C1c3ccc(O)c(O)c3OCC1(O)C2 (centres unmarked) [haematoxylin] | identified as an aggregator | – | – | – | – |
| O=c1c(O)c(-c2cc(O)c(O)c(O)c2)oc2cc(O)cc(O)c12 [myricetin] | – | found by CE | reconfirmed by FCPIA | missed in the original FCPIA screen | known modulator of Hsp70 [3]: known modulators of Hsp70 |
| unlabeled Hsp70: unlabeled recombinant human Hsp70 (HSPA1) used as competitor and positive control | – | – | – | – | IC50 (decrease of bound to free peak area ratio) ([1]; 0.5 μM Hsp70–488 and 0.5 μM Bag3 with increasing unlabeled Hsp70): 240 ± 3 nM and 240 nM |
